In the library only some 1.7% were active in any assay of this set; here they are far more common.
NTR1 ag – agonists of human neurotensin receptor NTR1 | activation, % at 20 µM | P30989 | 330,000 compounds, 0.17% hits | NTR1-U2OS beta-arrestin-GFP spot imaging, agonist mode;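 active = activation at or above 40% of the spot to cytoplasm intensity ratio, with at least 20 cells analyzed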;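 note: 0% = DMSO without peptide and 100% = 100 nM NTR1 peptide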
SR-BI HDL uptake – inhibitors of mouse SR-BI mediated HDL lipid uptake | Q61009 | ldlA[mSR-BI] CHO cells, DiI-HDL uptake fluorescence, 3 h | inhibition, % at 12.5 µM | 320,000 compounds, 0.96% hits;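 active = mean replicate inhibition of at least 70% and a set share of replicates each scoring 70 or more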;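 note: 0% = median of neutral control wells and 100% = median of positive control wells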
CaV13 FRET inh – Disruptors of the CACNA1D IQ motif to Ca2+-dependent inactivation inhibitor domain association, primary screening, Förster resonance energy transfer in intact living …; HEK cells, CFP/YFP FRET ICDI-IQ, plate reader, 10 min; percent FRET-ratio fall versus neutral wells; inhibition, % at 12.3 µM; 340,000 compounds, 0.098% hits; AID 743397;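 active = mean replicate inhibition of at least 30% and at least 1% of replicates passing that level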;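 note: 0% = median of the neutral control wells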
Vif imaging – HIV Vif inhibition; inhibition, % at 7.49 µM; 340,000 compounds, 0.35% hits; AID 602346; HEK293T cells, Vif self-association by quenched fluorescence, imaging, 24 h; in the data active = inhibition above about 50%, passing the limit was not always enough
V-ATPase pH – regulators of yeast V-ATPase proton transport | S. cerevisiae, pHLuorin cytosolic pH fluorescence | response, % at 10 µM | 350,000 compounds, 0.37% hits; in the data active = response mostly above about 7.3%, no sharp cut-off; inactive = mostly below about 5.4%; note: actives read high
SR-BI uptake up – activators of SR-BI mediated HDL lipid uptake; CHO ldlA[mSR-BI] cells, DiI-HDL uptake fluorescence, 3 h; 100 = double the neutral-control signal; activation, % at 12.5 µM; 320,000 compounds, 0.096% hits; AID 504775;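 active = mean replicate activation of at least 60% and every replicate at or above 60%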;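 note: 0% = median plate neutral-control signal and 100% = twice that signal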
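system = CHO ldlA[mSR-BI] cells, LDL receptor-null, SR-BI overexpressing | medium = Ham's F12 with 0.5% BSA, HEPES 25 mM, pH 7.4 | probe or stimulus = DiI-HDL 10 µg/mL | compound dosing = single-point compound dose | incubation = compound exposure 3 h, 37 °C | technique = DiI fluorescence, bottom read | read-out = cell-associated DiI fluorescence as measure of HDL uptake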
V-ATPase pH SP – modulates yeast V-ATPase proton transport | shares compounds with V-ATPase pH | S. cerevisiae pHLuorin cytosolic pH | response, % at 10 µM | 980 compounds, 2% hits | AID 602197; in the data active = response above about 24%;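 note: plate controls were vehicle wells for no effect and positive control wells for full effect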
Starred values were filed as active, the others as inactive.

Results for CCCN(CC(=O)Nc1ccccc1C)C(=O)Cc1coc2cc(C)ccc12 ?
NTR1 ag: 1; SR-BI HDL uptake: 10; CaV13 FRET inh: -9; Vif imaging: -14; V-ATPase pH: -2; SR-BI uptake up: -10

How did CCN1/C(=C/c2cc[n+](CCCS(=O)(=O)[O-])c3ccccc23)Sc2ccccc21 do in these assays?
NTR1 ag: -3; SR-BI HDL uptake: -11; CaV13 FRET inh: -2; Vif imaging: -3; V-ATPase pH: -1; SR-BI uptake up: 11

How did Cc1cc(C(=O)O)c2ccccc2n1 do in these assays?
NTR1 ag: 0; SR-BI HDL uptake: -14; CaV13 FRET inh: -7; Vif imaging: -1; V-ATPase pH: 16*; SR-BI uptake up: 14; V-ATPase pH SP: 4

Results for O=C(c1ccccc1)N1CN2CN(C(=O)c3ccccc3)CC([N+](=O)[O-])(C2)C1 ?
NTR1 ag: 1; SR-BI HDL uptake: -17; CaV13 FRET inh: -3; Vif imaging: 1; V-ATPase pH: 46*; SR-BI uptake up: 17; V-ATPase pH SP: -3

Results for Cc1nc2ccccc2c2oc(C(=O)NC3CC3)cc12 ?
NTR1 ag: 4; SR-BI HDL uptake: -14; CaV13 FRET inh: -3; V-ATPase pH: -1; SR-BI uptake up: 14

Results for O=C(NCCCCNC(=O)c1ccc(F)cc1)c1ccc(F)cc1 ?
NTR1 ag: -1; SR-BI HDL uptake: -1; CaV13 FRET inh: -1; Vif imaging: 13; V-ATPase pH: 1; SR-BI uptake up: 1; V-ATPase pH SP: 0

What do the screens show for `CCC(ONc1ccccc1C(F)(F)F)(C(=O)NN(C)C)c1ccccc1` (stereo not given)?
NTR1 ag: 4; SR-BI HDL uptake: 28; CaV13 FRET inh: -4; Vif imaging: 0; V-ATPase pH: -3; SR-BI uptake up: -28

What do the screens show for `C=CCCC(=O)Nc1nc(C)c(-c2csc(Nc3cc(OC)ccc3OC)n2)s1`?
NTR1 ag: 5; SR-BI HDL uptake: 56; CaV13 FRET inh: -8; V-ATPase pH: -2; SR-BI uptake up: -56

What do the screens show for `O=C(Nc1nnc(-c2ccccc2Cl)o1)c1ccco1`?
NTR1 ag: 1; SR-BI HDL uptake: -6; CaV13 FRET inh: -8; Vif imaging: 12; V-ATPase pH: 11*; SR-BI uptake up: 6; V-ATPase pH SP: 1

Results for Cc1ccc(-c2nnc(-n3ncc(C#N)c3N)c3ccccc23)cc1C ?
NTR1 ag: 2; SR-BI HDL uptake: 78*; CaV13 FRET inh: -3; Vif imaging: -2; V-ATPase pH: 9.9*; SR-BI uptake up: -78; V-ATPase pH SP: -5

Results for CC1=C(C(N)=O)C(c2cccc(O)c2)n2nc(CCCO)nc2N1 (stereo not given) ?
NTR1 ag: 2; SR-BI HDL uptake: -21; CaV13 FRET inh: -2; Vif imaging: -2; V-ATPase pH: 7.2*; SR-BI uptake up: 21; V-ATPase pH SP: -2

What do the screens show for `O=C(c1cccnc1)N1CCN(Cc2ccc3ccccc3c2)CC1`?
NTR1 ag: -2; SR-BI HDL uptake: -3; CaV13 FRET inh: -4; Vif imaging: 1; V-ATPase pH: 10*; SR-BI uptake up: 3; V-ATPase pH SP: 0

How did CCOC(=O)c1nc2c(ccc3ccccc32)cc1C do in these assays?
NTR1 ag: 4; CaV13 FRET inh: -5; Vif imaging: 1; V-ATPase pH: 3; V-ATPase pH SP: -1

What do the screens show for `CCOC(=O)Cn1c(-c2ccccn2)nc2ccccc21`?
NTR1 ag: 1; SR-BI HDL uptake: 18; Vif imaging: 0; V-ATPase pH: -1; SR-BI uptake up: -18; V-ATPase pH SP: 0

What do the screens show for `Cc1nnc(SCC(=O)N2CCCCCC2)n(N)c1=O`?
NTR1 ag: -1; SR-BI HDL uptake: -41; CaV13 FRET inh: -2; Vif imaging: -7; V-ATPase pH: 8.0*; SR-BI uptake up: 41; V-ATPase pH SP: -3

What do the screens show for `CCOc1ccc(NC(=O)CSc2nc(N3CCOCC3)nc(N3CCOCC3)n2)cc1`?
NTR1 ag: -1; SR-BI HDL uptake: 22; CaV13 FRET inh: -4; Vif imaging: -8; V-ATPase pH: 8.7*; SR-BI uptake up: -22; V-ATPase pH SP: 1
